Measurements reported in ChEMBL document CHEMBL4152264, “Design, synthesis, antiproliferative activity and docking studies of quinazoline derivatives bearing 2,3-dihydro-indole or 1,2,3,4-tetrahydroquinoline as potential EGFR inhibitors” (Eur J Med Chem, 2018).
Calls of active or inactive are those of the source. The calls are words filed in the database; no cut-off is given here.

Test system: not listed separately
Assay: Solubility of the compound in water
Assay type: physicochemical
Details: buffer

Row | SMILES | solubility
1 | CCC/C=C/C(=O)Nc1cc2c(N3CCCc4ccccc43)ncnc2cc1O[C@@H]1CCOC1 | Insoluble
2 | CC(C)=CC(=O)Nc1cc2c(N3CCc4ccccc43)ncnc2cc1O[C@@H]1CCOC1 | Insoluble
3 | C=CC(=O)Nc1cc2c(N3CCc4ccccc43)ncnc2cc1O[C@@H]1CCOC1 | Insoluble
4 | COc1cc2ncnc(N3CCCc4ccccc43)c2cc1NC(=O)C=C(C)C | Insoluble

Further lines, results first:

Row | solubility | SMILES
5 | Insoluble | CC/C=C/C(=O)Nc1cc2c(N3CCc4ccccc43)ncnc2cc1OC
6 | Insoluble | CCC/C=C/C(=O)Nc1cc2c(N3CCCc4ccccc43)ncnc2cc1OC
7 | Insoluble | CCC/C=C/C(=O)Nc1cc2c(N3CCc4ccccc43)ncnc2cc1O[C@@H]1CCOC1
8 | Insoluble | COc1cc2ncnc(N3CCc4ccccc43)c2cc1NC(=O)C=C(C)C
9 | Insoluble | C/C=C/C(=O)Nc1cc2c(N3CCc4ccccc43)ncnc2cc1O[C@@H]1CCOC1
10 | Insoluble | C/C=C/C(=O)Nc1cc2c(N3CCCc4ccccc43)ncnc2cc1OC

Test system: A549
Assay: Antiproliferative activity against human A549 cells after 72 hrs by MTT assay
Assay type: functional, cell-based
Details: not given

Row | SMILES | Activity
11 | CN(C)C/C=C/C(=O)Nc1cc2c(N3CCc4ccccc43)ncnc2cc1O[C@@H]1CCOC1 | Dose-dependent effect

Same assay, conditions: A549, 72 h

Row | SMILES | IC50 [nM]
12 | CCC/C=C/C(=O)Nc1cc2c(N3CCCc4ccccc43)ncnc2cc1O[C@@H]1CCOC1 | 7320
13 | CN(C)C/C=C/C(=O)Nc1cc2c(N3CCc4ccccc43)ncnc2cc1O[C@@H]1CCOC1 | 1090
14 | CC(C)=CC(=O)Nc1cc2c(N3CCc4ccccc43)ncnc2cc1O[C@@H]1CCOC1 | 3670
15 | C=CC(=O)Nc1cc2c(N3CCc4ccccc43)ncnc2cc1O[C@@H]1CCOC1 | 9320
16 | COc1cc2ncnc(N3CCCc4ccccc43)c2cc1NC(=O)C=C(C)C | 5410

Second part, the compound after the results:

Row | IC50 [nM] | SMILES
17 | 2470 | CC/C=C/C(=O)Nc1cc2c(N3CCc4ccccc43)ncnc2cc1OC
18 | 2540 | COc1cc2ncnc(N3CCc4ccccc43)c2cc1NC(=O)/C=C/CN1CCCCC1
19 | 1980 | COc1cc2ncnc(N3CCc4ccccc43)c2cc1NC(=O)/C=C/CN1CCC(CO)CC1
20 | 1650 | COc1cc2ncnc(N3CCCc4ccccc43)c2cc1NC(=O)/C=C/CN(C)C
21 | 1210 | COc1cc2ncnc(N3CCc4ccccc43)c2cc1NC(=O)/C=C/CN1CCCC1
22 | 1800 | CCC/C=C/C(=O)Nc1cc2c(N3CCCc4ccccc43)ncnc2cc1OC
23 | 9110 | CCC/C=C/C(=O)Nc1cc2c(N3CCc4ccccc43)ncnc2cc1O[C@@H]1CCOC1
24 | 6270 | COc1cc2ncnc(N3CCc4ccccc43)c2cc1NC(=O)C=C(C)C
25 | 2610 | C/C=C/C(=O)Nc1cc2c(N3CCc4ccccc43)ncnc2cc1O[C@@H]1CCOC1
26 | 8190 | C/C=C/C(=O)Nc1cc2c(N3CCCc4ccccc43)ncnc2cc1OC

Test system: MCF7
Assay: Antiproliferative activity against human MCF7 cells after 72 hrs by MTT assay
Assay type: functional, cell-based
Details: not given

Row | SMILES | Activity
27 | CN(C)C/C=C/C(=O)Nc1cc2c(N3CCc4ccccc43)ncnc2cc1O[C@@H]1CCOC1 | Dose-dependent effect

Same assay, conditions: MCF7, 72 h

Row | SMILES | IC50 [nM]
28 | CCC/C=C/C(=O)Nc1cc2c(N3CCCc4ccccc43)ncnc2cc1O[C@@H]1CCOC1 | 4230
29 | CN(C)C/C=C/C(=O)Nc1cc2c(N3CCc4ccccc43)ncnc2cc1O[C@@H]1CCOC1 | 1340
30 | CC(C)=CC(=O)Nc1cc2c(N3CCc4ccccc43)ncnc2cc1O[C@@H]1CCOC1 | 15700
31 | C=CC(=O)Nc1cc2c(N3CCc4ccccc43)ncnc2cc1O[C@@H]1CCOC1 | 5950
32 | COc1cc2ncnc(N3CCCc4ccccc43)c2cc1NC(=O)C=C(C)C | 6870

Other lines, results leading:

Row | IC50 [nM] | SMILES
33 | 4030 | CC/C=C/C(=O)Nc1cc2c(N3CCc4ccccc43)ncnc2cc1OC
34 | 1680 | COc1cc2ncnc(N3CCc4ccccc43)c2cc1NC(=O)/C=C/CN1CCCCC1
35 | 2620 | COc1cc2ncnc(N3CCc4ccccc43)c2cc1NC(=O)/C=C/CN1CCC(CO)CC1
36 | 1770 | COc1cc2ncnc(N3CCCc4ccccc43)c2cc1NC(=O)/C=C/CN(C)C
37 | 1510 | COc1cc2ncnc(N3CCc4ccccc43)c2cc1NC(=O)/C=C/CN1CCCC1
38 | 1210 | CCC/C=C/C(=O)Nc1cc2c(N3CCCc4ccccc43)ncnc2cc1OC
39 | 4550 | CCC/C=C/C(=O)Nc1cc2c(N3CCc4ccccc43)ncnc2cc1O[C@@H]1CCOC1
40 | 6390 | COc1cc2ncnc(N3CCc4ccccc43)c2cc1NC(=O)C=C(C)C
41 | 4900 | C/C=C/C(=O)Nc1cc2c(N3CCc4ccccc43)ncnc2cc1O[C@@H]1CCOC1
42 | 12700 | C/C=C/C(=O)Nc1cc2c(N3CCCc4ccccc43)ncnc2cc1OC

Test system: PC-3
Assay: Antiproliferative activity against human PC3 cells after 72 hrs by MTT assay
Assay type: functional, cell-based
Details: not given
Method in brief: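 Cells grown in MEM with 10% FBS. About 4×10³ cells per well seeded and incubated 24 h at 37 °C, 5% CO₂. Compounds added at indicated final concentrations for 72 h. MTT at 5 µg/mL final for 4 h at 37 °C. Formazan dissolved in DMSO, absorbance read at 492 nm with 630 nm reference. Tested three times; IC50 is the mean of two determinations.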

Row | SMILES | Activity
43 | CN(C)C/C=C/C(=O)Nc1cc2c(N3CCc4ccccc43)ncnc2cc1O[C@@H]1CCOC1 | Dose-dependent effect

Same assay, conditions: PC-3, 72 h

Row | SMILES | IC50 [nM]
44 | CN(C)C/C=C/C(=O)Nc1cc2c(Nc3ccc(F)c(Cl)c3)ncnc2cc1O[C@@H]1CCOC1 | 2510
45 | CCC/C=C/C(=O)Nc1cc2c(N3CCCc4ccccc43)ncnc2cc1O[C@@H]1CCOC1 | 11800
46 | CN(C)C/C=C/C(=O)Nc1cc2c(N3CCc4ccccc43)ncnc2cc1O[C@@H]1CCOC1 | 1230
47 | CC(C)=CC(=O)Nc1cc2c(N3CCc4ccccc43)ncnc2cc1O[C@@H]1CCOC1 | 4620
48 | C=CC(=O)Nc1cc2c(N3CCc4ccccc43)ncnc2cc1O[C@@H]1CCOC1 | 2710
49 | COc1cc2ncnc(N3CCCc4ccccc43)c2cc1NC(=O)C=C(C)C | 6130

Second part, the compound after the results:

Row | IC50 [nM] | SMILES
50 | 5890 | CC/C=C/C(=O)Nc1cc2c(N3CCc4ccccc43)ncnc2cc1OC
51 | 4180 | COc1cc2ncnc(N3CCc4ccccc43)c2cc1NC(=O)/C=C/CN1CCCCC1
52 | 2650 | COc1cc2ncnc(N3CCc4ccccc43)c2cc1NC(=O)/C=C/CN1CCC(CO)CC1
53 | 1750 | COc1cc2ncnc(N3CCCc4ccccc43)c2cc1NC(=O)/C=C/CN(C)C
54 | 2620 | COc1cc2ncnc(N3CCc4ccccc43)c2cc1NC(=O)/C=C/CN1CCCC1
55 | 2240 | CCC/C=C/C(=O)Nc1cc2c(N3CCCc4ccccc43)ncnc2cc1OC
56 | 9230 | CCC/C=C/C(=O)Nc1cc2c(N3CCc4ccccc43)ncnc2cc1O[C@@H]1CCOC1
57 | 7840 | COc1cc2ncnc(N3CCc4ccccc43)c2cc1NC(=O)C=C(C)C
58 | 5220 | C/C=C/C(=O)Nc1cc2c(N3CCc4ccccc43)ncnc2cc1O[C@@H]1CCOC1
59 | 7520 | C/C=C/C(=O)Nc1cc2c(N3CCCc4ccccc43)ncnc2cc1OC

Biological target: Epidermal growth factor receptor (Homo sapiens, UniProt P00533)
Assay: Inhibition of wild type EGFR (unknown origin) using FAM-labeled peptide substrate after 10 mins by mobility shift assay
Details: not given

Chain of Epidermal growth factor receptor (Homo sapiens, UniProt P00533) (P00533 whole entry): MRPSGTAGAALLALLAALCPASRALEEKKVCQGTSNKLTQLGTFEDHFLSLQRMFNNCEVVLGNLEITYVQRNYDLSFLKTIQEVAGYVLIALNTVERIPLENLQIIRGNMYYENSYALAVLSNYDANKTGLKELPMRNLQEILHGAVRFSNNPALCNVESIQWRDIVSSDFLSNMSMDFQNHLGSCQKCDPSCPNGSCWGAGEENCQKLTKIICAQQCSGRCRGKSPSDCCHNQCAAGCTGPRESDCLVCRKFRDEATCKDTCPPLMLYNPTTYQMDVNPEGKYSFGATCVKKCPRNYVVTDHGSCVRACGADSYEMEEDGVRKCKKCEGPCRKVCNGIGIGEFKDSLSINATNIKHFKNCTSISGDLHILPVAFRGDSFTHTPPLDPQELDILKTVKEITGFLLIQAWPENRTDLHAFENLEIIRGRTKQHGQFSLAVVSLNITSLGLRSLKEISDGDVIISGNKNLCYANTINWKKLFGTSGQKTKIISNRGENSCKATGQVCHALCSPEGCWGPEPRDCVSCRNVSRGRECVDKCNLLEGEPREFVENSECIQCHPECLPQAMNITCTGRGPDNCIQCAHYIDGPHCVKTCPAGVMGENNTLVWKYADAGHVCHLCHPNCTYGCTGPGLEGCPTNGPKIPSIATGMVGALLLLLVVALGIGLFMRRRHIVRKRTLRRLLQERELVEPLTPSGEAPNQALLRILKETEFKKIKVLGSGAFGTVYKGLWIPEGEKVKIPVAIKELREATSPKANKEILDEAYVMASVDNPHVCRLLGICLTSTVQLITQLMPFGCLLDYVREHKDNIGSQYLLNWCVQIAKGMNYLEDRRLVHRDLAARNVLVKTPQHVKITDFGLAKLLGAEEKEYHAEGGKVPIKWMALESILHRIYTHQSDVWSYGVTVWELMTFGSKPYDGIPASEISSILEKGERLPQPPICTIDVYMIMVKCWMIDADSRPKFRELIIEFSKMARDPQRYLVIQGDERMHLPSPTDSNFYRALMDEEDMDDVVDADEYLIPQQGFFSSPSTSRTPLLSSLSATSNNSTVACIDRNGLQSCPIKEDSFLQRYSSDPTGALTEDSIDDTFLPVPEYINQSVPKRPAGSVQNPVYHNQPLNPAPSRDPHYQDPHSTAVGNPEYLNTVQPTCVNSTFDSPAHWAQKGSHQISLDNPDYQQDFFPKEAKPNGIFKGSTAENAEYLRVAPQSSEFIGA

Row | SMILES | IC50 [nM]
60 | CC/C=C/C(=O)Nc1cc2c(N3CCc4ccccc43)ncnc2cc1OC | 17
61 | COc1cc2ncnc(N3CCc4ccccc43)c2cc1NC(=O)/C=C/CN1CCCCC1 | 45.4
62 | COc1cc2ncnc(N3CCc4ccccc43)c2cc1NC(=O)/C=C/CN1CCC(CO)CC1 | 4
63 | COc1cc2ncnc(N3CCCc4ccccc43)c2cc1NC(=O)/C=C/CN(C)C | 72
64 | COc1cc2ncnc(N3CCc4ccccc43)c2cc1NC(=O)/C=C/CN1CCCC1 | 3
65 | CCC/C=C/C(=O)Nc1cc2c(N3CCCc4ccccc43)ncnc2cc1OC | 33
66 | CN(C)C/C=C/C(=O)Nc1cc2c(N3CCc4ccccc43)ncnc2cc1O[C@@H]1CCOC1 | 5
67 | C/C=C/C(=O)Nc1cc2c(N3CCc4ccccc43)ncnc2cc1O[C@@H]1CCOC1 | 29

Biological target: Epidermal growth factor receptor (Homo sapiens, UniProt P00533, T790M)
Assay: Inhibition of wild type EGFR T790M mutant (unknown origin) using FAM-labeled peptide substrate after 10 mins by mobility shift assay
Details: not given

Chain of Epidermal growth factor receptor (Homo sapiens, UniProt P00533, T790M) (P00533 25-1210 T790M limits assumed): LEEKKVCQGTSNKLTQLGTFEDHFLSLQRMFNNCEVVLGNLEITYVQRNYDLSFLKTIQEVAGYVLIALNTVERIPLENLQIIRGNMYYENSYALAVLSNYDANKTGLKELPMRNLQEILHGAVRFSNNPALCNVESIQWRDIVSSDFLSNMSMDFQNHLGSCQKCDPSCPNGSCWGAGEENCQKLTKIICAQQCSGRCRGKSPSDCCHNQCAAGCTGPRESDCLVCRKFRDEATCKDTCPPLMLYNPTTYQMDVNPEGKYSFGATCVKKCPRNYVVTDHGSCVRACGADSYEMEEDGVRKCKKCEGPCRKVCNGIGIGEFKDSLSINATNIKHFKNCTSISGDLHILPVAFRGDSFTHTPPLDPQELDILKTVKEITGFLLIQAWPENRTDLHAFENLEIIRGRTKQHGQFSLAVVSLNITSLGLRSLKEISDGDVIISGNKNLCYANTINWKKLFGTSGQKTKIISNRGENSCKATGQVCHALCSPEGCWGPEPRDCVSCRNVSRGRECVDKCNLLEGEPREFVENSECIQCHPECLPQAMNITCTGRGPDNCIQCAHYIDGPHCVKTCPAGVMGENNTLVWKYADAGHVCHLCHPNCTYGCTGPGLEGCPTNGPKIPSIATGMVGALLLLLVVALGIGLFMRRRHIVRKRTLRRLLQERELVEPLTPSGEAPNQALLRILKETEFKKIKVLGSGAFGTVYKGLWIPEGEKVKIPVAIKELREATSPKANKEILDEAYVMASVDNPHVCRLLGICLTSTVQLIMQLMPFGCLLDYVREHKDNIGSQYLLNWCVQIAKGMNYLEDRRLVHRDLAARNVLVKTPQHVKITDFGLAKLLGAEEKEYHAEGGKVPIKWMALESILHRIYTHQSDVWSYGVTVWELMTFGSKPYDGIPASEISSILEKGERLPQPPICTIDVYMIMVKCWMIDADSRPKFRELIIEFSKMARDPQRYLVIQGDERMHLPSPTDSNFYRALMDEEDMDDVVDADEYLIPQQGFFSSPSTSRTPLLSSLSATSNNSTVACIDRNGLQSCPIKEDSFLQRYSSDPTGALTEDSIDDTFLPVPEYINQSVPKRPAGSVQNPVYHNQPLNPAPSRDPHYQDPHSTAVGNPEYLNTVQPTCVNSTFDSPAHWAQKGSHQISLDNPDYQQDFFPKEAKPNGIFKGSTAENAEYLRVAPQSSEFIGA

Row | SMILES | IC50 [nM]
68 | CC/C=C/C(=O)Nc1cc2c(N3CCc4ccccc43)ncnc2cc1OC | 186
69 | COc1cc2ncnc(N3CCc4ccccc43)c2cc1NC(=O)/C=C/CN1CCCCC1 | 115
70 | COc1cc2ncnc(N3CCc4ccccc43)c2cc1NC(=O)/C=C/CN1CCC(CO)CC1 | 21
71 | COc1cc2ncnc(N3CCCc4ccccc43)c2cc1NC(=O)/C=C/CN(C)C | 107
72 | COc1cc2ncnc(N3CCc4ccccc43)c2cc1NC(=O)/C=C/CN1CCCC1 | 34
73 | CCC/C=C/C(=O)Nc1cc2c(N3CCCc4ccccc43)ncnc2cc1OC | 162
74 | CN(C)C/C=C/C(=O)Nc1cc2c(N3CCc4ccccc43)ncnc2cc1O[C@@H]1CCOC1 | 26
75 | C/C=C/C(=O)Nc1cc2c(N3CCc4ccccc43)ncnc2cc1O[C@@H]1CCOC1 | 192

Test system: A549
Assay: Induction of apoptosis in human A549 cells assessed as early apoptotic cells at 0.5 uM after 48 hrs by Annexin V-FITC/propidium iodide staining based flow cytometry (reference value: 5.61%)
Assay type: functional
Details: not given

Row | SMILES | Activity [%]
76 | CN(C)C/C=C/C(=O)Nc1cc2c(Nc3ccc(F)c(Cl)c3)ncnc2cc1O[C@@H]1CCOC1 | 13.53
77 | CN(C)C/C=C/C(=O)Nc1cc2c(N3CCc4ccccc43)ncnc2cc1O[C@@H]1CCOC1 | 14.59

Test system: A549
Assay: Induction of apoptosis in human A549 cells assessed as live cells at 0.5 uM after 48 hrs by Annexin V-FITC/propidium iodide staining based flow cytometry (reference value: 91.81%)
Assay type: functional
Details: not given

Row | SMILES | Activity [%]
78 | CN(C)C/C=C/C(=O)Nc1cc2c(Nc3ccc(F)c(Cl)c3)ncnc2cc1O[C@@H]1CCOC1 | 81.34
79 | CN(C)C/C=C/C(=O)Nc1cc2c(N3CCc4ccccc43)ncnc2cc1O[C@@H]1CCOC1 | 80.01

Test system: A549
Assay: Induction of apoptosis in human A549 cells assessed as late apoptotic cells at 0.5 uM after 48 hrs by Annexin V-FITC/propidium iodide staining based flow cytometry (reference value: 2.07%)
Assay type: functional
Details: not given

Row | SMILES | Activity [%]
80 | CN(C)C/C=C/C(=O)Nc1cc2c(Nc3ccc(F)c(Cl)c3)ncnc2cc1O[C@@H]1CCOC1 | 4.27
81 | CN(C)C/C=C/C(=O)Nc1cc2c(N3CCc4ccccc43)ncnc2cc1O[C@@H]1CCOC1 | 4.59

Test system: A549
Assay: Induction of apoptosis in human A549 cells assessed as necrotic cells at 0.5 uM after 48 hrs by Annexin V-FITC/propidium iodide staining based flow cytometry (reference value: 0.51%)
Assay type: functional
Details: not given

Row | SMILES | Activity [%]
82 | CN(C)C/C=C/C(=O)Nc1cc2c(Nc3ccc(F)c(Cl)c3)ncnc2cc1O[C@@H]1CCOC1 | 0.86
83 | CN(C)C/C=C/C(=O)Nc1cc2c(N3CCc4ccccc43)ncnc2cc1O[C@@H]1CCOC1 | 0.81

Test system: A549
Assay: Induction of apoptosis in human A549 cells at 1.09 uM after 12 hrs by acridine orange staining based fluorescence microscopic method
Assay type: functional, cell-based
Details: not given
Method in brief: (§1)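 A549 cells, grown in MEM with 10% FBS, were exposed to compound for 12 h alongside an untreated control group. They were stained with acridine orange alone and viewed by inverted and fluorescence microscopy. Nuclear colour (green versus red), cell shrinkage, edge clarity, refraction and chromatin condensation were assessed visually.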

Row | SMILES | Activity
84 | CN(C)C/C=C/C(=O)Nc1cc2c(N3CCc4ccccc43)ncnc2cc1O[C@@H]1CCOC1 | Active

Test system: A549
Assay: Induction of morphological changes in human A549 cells assessed as cell shrinkage at 1.09 uM after 12 hrs by acridine orange staining based fluorescence microscopic method
Assay type: functional
Details: not given
Method in brief: as §1

Row | SMILES | Activity
85 | CN(C)C/C=C/C(=O)Nc1cc2c(N3CCc4ccccc43)ncnc2cc1O[C@@H]1CCOC1 | Active

Test system: A549
Assay: Induction of morphological changes in human A549 cells assessed as chromatin condensation at 1.09 uM after 12 hrs by acridine orange staining based fluorescence microscopic method
Assay type: functional, cell-based
Details: not given
Method in brief: as §1

Row | SMILES | Activity
86 | CN(C)C/C=C/C(=O)Nc1cc2c(N3CCc4ccccc43)ncnc2cc1O[C@@H]1CCOC1 | Active
